# System: not listed separately
# Experiment: Selectivity index, ratio of CC50 for monkey Vero cells to IC50 for chloroquine-sensitive ring stage Plasmodium falciparum 3D7
# Type: functional
# Details: not given
# Procedure, shortened: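 Vero cells exposed to dilutions of test agents for 72 h; MTT read-out (modified Mosmann method); CC50 by non-linear regression. Ratio taken against the 3D7 IC50 from SYBR Green-I assay.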
row,Compound,Ratio CC50/IC50
1,COc1ccc(C(=O)/C=C/C2=CC(=C\NCCCNc3ccnc4cc(Cl)ccc34)/C(=O)C(C)=C2)cc1,295.66
2,CC1=CC(/C=C/C(=O)c2ccc(Cl)cc2)=CC(=C\NCCCNc2ccnc3cc(Cl)ccc23)/C1=O,513.99
3,CCC(C)C1=CC(/C=C/C(=O)c2ccc(O)cc2)=CC(=C\NCCCNc2ccnc3cc(Cl)ccc23)/C1=O (centres undefined),486.57
4,CCC(C)C1=CC(/C=C/C(=O)c2ccc(OC)cc2)=CC(=C\NCCCNc2ccnc3cc(Cl)ccc23)/C1=O (centres undefined),549.12
5,CCC(C)C1=CC(/C=C/C(=O)c2ccc(Cl)cc2)=CC(=C\NCCCNc2ccnc3cc(Cl)ccc23)/C1=O (centres undefined),491.77
6,COc1ccc(C(=O)/C=C/C2=CC(=C\Nc3ccc(Nc4ccnc5cc(Cl)ccc45)cc3)/C(=O)C(C)=C2)cc1,315.33
7,CC1=CC(/C=C/C(=O)c2ccc(F)cc2)=CC(=C\Nc2ccc(Nc3ccnc4cc(Cl)ccc34)cc2)/C1=O,407.52
8,CC(C)(C)C1=CC(/C=C/C(=O)c2ccc(Cl)cc2)=CC(=C\Nc2ccc(Nc3ccnc4cc(Cl)ccc34)cc2)/C1=O,196.7
9,CC1=CC(/C=C/C(=O)c2ccc(O)cc2)=CC(=C\NCCNc2ccnc3cc(Cl)ccc23)/C1=O,27548.21
10,COc1ccc(C(=O)/C=C/C2=CC(=C\NCCNc3ccnc4cc(Cl)ccc34)/C(=O)C(C)=C2)cc1,1137.97
11,CC1=CC(/C=C/C(=O)c2ccc(Cl)cc2)=CC(=C\NCCNc2ccnc3cc(Cl)ccc23)/C1=O,3755.43
12,CCC(C)C1=CC(/C=C/C(=O)c2ccc(O)cc2)=CC(=C\NCCNc2ccnc3cc(Cl)ccc23)/C1=O (centres undefined),1071.27
13,CCC(C)C1=CC(/C=C/C(=O)c2ccc(OC)cc2)=CC(=C\NCCNc2ccnc3cc(Cl)ccc23)/C1=O (centres undefined),1058.05
14,CCC(C)C1=CC(/C=C/C(=O)c2ccc(Cl)cc2)=CC(=C\NCCNc2ccnc3cc(Cl)ccc23)/C1=O (centres undefined),1014.51

# System: Plasmodium yoelii
# Experiment: Inhibition of beta-hematin formation in Plasmodium yoelii infected Swiss mouse plasma using hemin as substrate after 16 hrs by spectrophotometry
# Type: functional
# Details: not given
# Procedure, shortened: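 Plasma taken by cardiac puncture into 2.0% citrate from male Swiss mice (15–20 g) infected with 1 × 10^5 P. yoelii RBCs, at about 50% parasitemia. Mix: 100 mM sodium acetate pH 5.1, 50 µL plasma, 100 µM hemin, compound, in triplicate, 37 °C for 16 h with shaking. Pellet washed in Tris–HCl pH 7.4 with 2.5% SDS. IC50 = 50% inhibition; three experiments in triplicate.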
row,Compound,IC50
1,CCC(C)C1=CC(/C=C/C(=O)c2ccc(OC)cc2)=CC(=C\NCCCNc2ccnc3cc(Cl)ccc23)/C1=O (centres undefined),6.59 µg/mL
2,CCC(C)C1=CC(/C=C/C(=O)c2ccc(Cl)cc2)=CC(=C\NCCCNc2ccnc3cc(Cl)ccc23)/C1=O (centres undefined),6.08 µg/mL
3,COc1ccc(C(=O)/C=C/C2=CC(=C\Nc3ccc(Nc4ccnc5cc(Cl)ccc45)cc3)/C(=O)C(C)=C2)cc1,4.35 µg/mL
4,CC1=CC(/C=C/C(=O)c2ccc(F)cc2)=CC(=C\Nc2ccc(Nc3ccnc4cc(Cl)ccc34)cc2)/C1=O,3.78 µg/mL
5,CC(C)(C)C1=CC(/C=C/C(=O)c2ccc(Cl)cc2)=CC(=C\Nc2ccc(Nc3ccnc4cc(Cl)ccc34)cc2)/C1=O,7.88 µg/mL
6,CC(C)(C)C1=CC(/C=C/C(=O)c2ccc(Br)cc2)=CC(=C\Nc2ccc(Nc3ccnc4cc(Cl)ccc34)cc2)/C1=O,13.9 µg/mL
7,CCC(C)C1=CC(/C=C/C(=O)c2ccc(OC)cc2)=CC(=C\NCCNc2ccnc3cc(Cl)ccc23)/C1=O (centres undefined),12.6 µg/mL
8,CCC(C)C1=CC(/C=C/C(=O)c2ccc(Cl)cc2)=CC(=C\NCCNc2ccnc3cc(Cl)ccc23)/C1=O (centres undefined),11.2 µg/mL

# Results, then the compound that gave them:
row,IC50,Compound
1,5.34 µg/mL,COc1ccc(C(=O)/C=C/C2=CC(=C\NCCCNc3ccnc4cc(Cl)ccc34)/C(=O)C(C)=C2)cc1
2,2.9 µg/mL,CC1=CC(/C=C/C(=O)c2ccc(Cl)cc2)=CC(=C\NCCCNc2ccnc3cc(Cl)ccc23)/C1=O
3,2.93 µg/mL,CCC(C)C1=CC(/C=C/C(=O)c2ccc(O)cc2)=CC(=C\NCCCNc2ccnc3cc(Cl)ccc23)/C1=O (centres undefined)
4,2.89 µg/mL,CC1=CC(/C=C/C(=O)c2ccc(O)cc2)=CC(=C\NCCNc2ccnc3cc(Cl)ccc23)/C1=O
5,3.01 µg/mL,COc1ccc(C(=O)/C=C/C2=CC(=C\NCCNc3ccnc4cc(Cl)ccc34)/C(=O)C(C)=C2)cc1
6,2.99 µg/mL,CC1=CC(/C=C/C(=O)c2ccc(Cl)cc2)=CC(=C\NCCNc2ccnc3cc(Cl)ccc23)/C1=O
7,2.71 µg/mL,CCC(C)C1=CC(/C=C/C(=O)c2ccc(O)cc2)=CC(=C\NCCNc2ccnc3cc(Cl)ccc23)/C1=O (centres undefined)

# System: Plasmodium falciparum
# Experiment: Antimalarial activity against chloroquine-sensitive ring stage Plasmodium falciparum 3D7 after 72 hrs by SYBR Green-I assay
# Type: functional, organism-based
# Details: 3D7, 72 h
# Procedure, shortened: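 Asynchronous P. falciparum 3D7 culture (over 80% ring stages), 1.0% parasitized cell suspension at 0.8% parasitaemia, incubated with twofold serial dilutions at 37 °C, 5% CO2/air, 72 h. Lysis buffer with 1× SYBR Green-I added, 1 h at 37 °C. Fluorescence read at 485/530 nm excitation/emission. IC50 from triplicate experiments.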
row,Compound,IC50
1,CCC(C)C1=CC(/C=C/C(=O)c2ccc(OC)cc2)=CC(=C\NCCCNc2ccnc3cc(Cl)ccc23)/C1=O (centres undefined),0.0418 µg/mL
2,CCC(C)C1=CC(/C=C/C(=O)c2ccc(Cl)cc2)=CC(=C\NCCCNc2ccnc3cc(Cl)ccc23)/C1=O (centres undefined),0.0419 µg/mL
3,COc1ccc(C(=O)/C=C/C2=CC(=C\Nc3ccc(Nc4ccnc5cc(Cl)ccc45)cc3)/C(=O)C(C)=C2)cc1,0.201 µg/mL
4,CC1=CC(/C=C/C(=O)c2ccc(F)cc2)=CC(=C\Nc2ccc(Nc3ccnc4cc(Cl)ccc34)cc2)/C1=O,0.16 µg/mL
5,CC(C)(C)C1=CC(/C=C/C(=O)c2ccc(Cl)cc2)=CC(=C\Nc2ccc(Nc3ccnc4cc(Cl)ccc34)cc2)/C1=O,0.38 µg/mL
6,CC(C)(C)C1=CC(/C=C/C(=O)c2ccc(Br)cc2)=CC(=C\Nc2ccc(Nc3ccnc4cc(Cl)ccc34)cc2)/C1=O,> 0.1 µg/mL
7,CCC(C)C1=CC(/C=C/C(=O)c2ccc(OC)cc2)=CC(=C\NCCNc2ccnc3cc(Cl)ccc23)/C1=O (centres undefined),0.0183 µg/mL
8,CCC(C)C1=CC(/C=C/C(=O)c2ccc(Cl)cc2)=CC(=C\NCCNc2ccnc3cc(Cl)ccc23)/C1=O (centres undefined),0.0179 µg/mL

# Results, then the compound that gave them:
row,IC50,Compound
1,0.0388 µg/mL,COc1ccc(C(=O)/C=C/C2=CC(=C\NCCCNc3ccnc4cc(Cl)ccc34)/C(=O)C(C)=C2)cc1
2,0.0429 µg/mL,CC1=CC(/C=C/C(=O)c2ccc(Cl)cc2)=CC(=C\NCCCNc2ccnc3cc(Cl)ccc23)/C1=O
3,0.0424 µg/mL,CCC(C)C1=CC(/C=C/C(=O)c2ccc(O)cc2)=CC(=C\NCCCNc2ccnc3cc(Cl)ccc23)/C1=O (centres undefined)
4,0.00363 µg/mL,CC1=CC(/C=C/C(=O)c2ccc(O)cc2)=CC(=C\NCCNc2ccnc3cc(Cl)ccc23)/C1=O
5,0.0167 µg/mL,COc1ccc(C(=O)/C=C/C2=CC(=C\NCCNc3ccnc4cc(Cl)ccc34)/C(=O)C(C)=C2)cc1
6,0.0222 µg/mL,CC1=CC(/C=C/C(=O)c2ccc(Cl)cc2)=CC(=C\NCCNc2ccnc3cc(Cl)ccc23)/C1=O
7,0.022 µg/mL,CCC(C)C1=CC(/C=C/C(=O)c2ccc(O)cc2)=CC(=C\NCCNc2ccnc3cc(Cl)ccc23)/C1=O (centres undefined)

# From ChEMBL document CHEMBL2021766, “Antiplasmodial activity of novel keto-enamine chalcone-chloroquine based hybrid pharmacophores” (Bioorg Med Chem, 2012)
